The species named for one experiment is Danio rerio. Put plainly: Inhibition of caudal fin regeneration after mechanical resection in zebrafish at 10 uM after 7 days. The experiment is classed as functional, organism-based. The essentials:
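Zebrafish 3-6 months old anaesthetized in 0.02% Tricaine; half of caudal fin resected with razor blade; kept at 28°C in tank water with 10μM compound or DMSO; water and compound replenished daily over assay period.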

The target of experiment [1] is Axin-2 (Homo sapiens) (UniProt Q9Y2T1). The experiment in a line: Induction of Axin2 stabilization in human DLD1 cells assessed as inhibition of Wnt/beta-[…] pathway. The class given is cell-based. The conditions noted are these: DLD-1.
Experiment [2] can be described thus: Inhibition of Notch pathway in mouse L cells at 2.5 uM.
Experiment [3] can be described thus: Inhibition of Wnt3A/[…] pathway activity in mouse L cell expressing Wnt3a assessed as decrease in phosphorylated Dvl2 level at 5 uM after 24 hrs by Western blot analysis. The class given is cell-based.
A short description of experiment [4]: Inhibition of Wnt3A/[…] pathway activity in mouse L cell expressing Wnt3a assessed as decrease in phosphorylated Lrp6 level at 5 uM after 24 hrs by Western blot analysis. The experiment is classed as cell-based.
A short description of experiment [5]: Inhibition of Wnt3A/[…] pathway activity in mouse L cell expressing Wnt3a assessed as inhibition of […] accumulation at 5 uM after 24 hrs by Western blot analysis. The class given is cell-based.
The target in experiment [6] is T1, Protein-serine O-palmitoleoyltransferase porcupine (Homo sapiens) (UniProt Q9H237).
T1 sequence (whole entry): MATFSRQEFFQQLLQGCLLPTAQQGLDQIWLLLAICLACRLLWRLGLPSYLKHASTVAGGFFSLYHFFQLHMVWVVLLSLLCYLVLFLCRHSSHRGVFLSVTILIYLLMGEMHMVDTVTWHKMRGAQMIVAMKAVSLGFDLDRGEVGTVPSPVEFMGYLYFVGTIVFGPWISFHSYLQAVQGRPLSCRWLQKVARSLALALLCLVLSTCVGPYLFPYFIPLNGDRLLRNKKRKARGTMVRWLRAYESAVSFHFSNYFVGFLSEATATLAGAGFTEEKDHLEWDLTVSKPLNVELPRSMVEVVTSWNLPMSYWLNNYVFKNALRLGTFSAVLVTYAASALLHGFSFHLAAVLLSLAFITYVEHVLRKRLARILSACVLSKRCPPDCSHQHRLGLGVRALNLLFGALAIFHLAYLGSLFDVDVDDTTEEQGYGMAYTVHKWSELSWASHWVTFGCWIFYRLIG
Put plainly: Inhibition of porcn-mediated Shh palmitoylation in human DLD1 lysate by detergent solubility fractionation assessed as [3H]palmitate incorporation at 2.5 uM by autoradiography method.

The target of experiment [7] is T1, Protein-serine O-palmitoleoyltransferase porcupine (Homo sapiens). The experiment in a line: Displacement of IWP-PB from porcn in HEK293 lysate by Western blot analysis.
Experiment [8] has the same target. Put plainly: Inhibition of porcn-mediated Lrp6 maturation in human DLD1 lysate by detergent solubility fractionation assessed as [3H]palmitate incorporation at 2.5 uM by autoradiography method.
Experiment [9] can be described thus: Inhibition of Wnt2/beta-[…] pathway activity in mouse L cell expressing Wnt2 and STF assessed as decreased firefly luciferase reporter expression. The class given is cell-based.
For experiment [10], the target named is Axin-2 (Homo sapiens) (UniProt Q9Y2T1). The experiment in a line: Induction of Axin2 accumulation in human DLD1 cells by Western blot analysis. The class given is cell-based. The conditions noted are these: DLD-1. The essentials: (§1)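 DLD-1 cells exposed to IWR compound at 10μM for a 48 hr assay period; protein levels assessed by Western blot of cell lysates.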

The nature of experiment [11]: Inhibition of Wnt3A/[…] pathway activity in mouse L cell expressing Wnt3a assessed as decrease in phosphorylated Lrp6 level at 10 uM after 24 hrs by Western blot analysis. The experiment is classed as cell-based.
Experiment [12] in a line: Inhibition of Wnt3A/[…] pathway activity in mouse L cell expressing Wnt3a assessed as inhibition of […] accumulation at 10 uM after 24 hrs by Western blot analysis. The experiment is classed as cell-based.
The subject of experiment [13] is DLD-1. Put plainly: Decrease in beta-[…] accumulation in human DLD1 cells expressing in APC mutant. The class given is functional, cell-based.
Experiment [14] in a line: Inhibition of Wnt3A/[…] pathway activity in mouse L cell expressing Wnt3A and STF assessed as decreased firefly luciferase reporter expression. The class given is cell-based. The essentials: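 L-Wnt-STF cells (mouse L-cells stably carrying SuperTopFlash firefly luciferase reporter, control reporter and Wnt3A expression construct), ~5K per well; compounds added 24 hrs after seeding; luciferase activities read 24 hrs later; IC50s calculated from these dose-dependent assays.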

Experiment [15] can be described thus: Inhibition of Wnt3A/[…] pathway activity in mouse L cell expressing Wnt3a assessed as decrease in phosphorylated Dvl2 level at 10 uM after 24 hrs by Western blot analysis. The class given is cell-based.
Experiment [16] is described as follows: Inhibition of Wnt1/beta-[…] pathway activity in mouse L cell expressing Wnt1 and STF assessed as decreased firefly luciferase reporter expression. The class given is cell-based.
For experiment [17], the target named is T1, Protein-serine O-palmitoleoyltransferase porcupine (Homo sapiens). The experiment in a line: Inhibition of porcn in HEK293 cell lysate by Western blot analysis. The experiment is classed as cell-free. The essentials: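 Lysate (10mM Na2HPO4 pH7.4, […], 1% NP-40) of HEK293 cells transfected with Porcn-myc preincubated 1 hr at 4°C with DMSO, linker or competitor, then NeutrAvidin resin plus biotinylated probe (0.17 mM); rotated overnight at 4°C, washed, eluate analysed by Western blot.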

In experiment [18] the target is Axin-1 (Homo sapiens) (UniProt O15169). The experiment in a line: Induction of Axin1 protein stabilization in human H460 cells by Western blot analysis. The class given is cell-based.
In experiment [19] the test system is DLD-1. Put plainly: Antiproliferative activity against human DLD1 cells assessed as cellular ATP levels after 6 days by Cell-Titer Glow assay. The class given is functional, cell-based. The essentials:
(§2)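 Cancer cells seeded at 2.5K cells/well with carrier or compound, 0.5% DMSO final; medium with compound changed every 24 hrs for 5 days; on day 6 cellular ATP quantified by CellTiter-Glo luminescence.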

The next experiment has as its system DU-145. The experiment in a line: Antiproliferative activity against human DU145 cells assessed as cellular ATP levels after 6 days by Cell-Titer Glow assay. The class given is functional, cell-based. The essentials: as §2
The target in experiment [20] is Axin-1 (Homo sapiens) (UniProt O15169). The experiment in a line: Induction of Axin1 protein stabilization in human DLD1 cells by Western blot analysis. The class given is cell-based. The conditions noted are these: DLD-1. The essentials:
as §1

In the next experiment the test system is NCI-H460. Put plainly: Antiproliferative activity against human H460 cells assessed as cellular ATP levels after 6 days by Cell-Titer Glow assay. The class given is functional, cell-based. The essentials: as §2
Experiment [21] relates to DLD-1. The experiment in a line: Antiproliferative activity against human DLD1 cells overexpressing beta-[…] assessed as renilla luciferase activity after 6 days. The class given is functional, cell-based.
The target in experiment [22] is Axin-2 (Homo sapiens) (UniProt Q9Y2T1). The experiment in a line: Binding affinity to Axin2 IWR-IS in HEK293 cells. The class given is cell-based.
Experiment [23] has the same target. The experiment in a line: Binding affinity at Axin2 in HEK293 cells by Western blot method. The experiment is classed as cell-based.

Calls of active or inactive are those of the source. No cut-off for these calls is given here.

Sequence of Axin-2 (Homo sapiens) (Q9Y2T1 whole entry): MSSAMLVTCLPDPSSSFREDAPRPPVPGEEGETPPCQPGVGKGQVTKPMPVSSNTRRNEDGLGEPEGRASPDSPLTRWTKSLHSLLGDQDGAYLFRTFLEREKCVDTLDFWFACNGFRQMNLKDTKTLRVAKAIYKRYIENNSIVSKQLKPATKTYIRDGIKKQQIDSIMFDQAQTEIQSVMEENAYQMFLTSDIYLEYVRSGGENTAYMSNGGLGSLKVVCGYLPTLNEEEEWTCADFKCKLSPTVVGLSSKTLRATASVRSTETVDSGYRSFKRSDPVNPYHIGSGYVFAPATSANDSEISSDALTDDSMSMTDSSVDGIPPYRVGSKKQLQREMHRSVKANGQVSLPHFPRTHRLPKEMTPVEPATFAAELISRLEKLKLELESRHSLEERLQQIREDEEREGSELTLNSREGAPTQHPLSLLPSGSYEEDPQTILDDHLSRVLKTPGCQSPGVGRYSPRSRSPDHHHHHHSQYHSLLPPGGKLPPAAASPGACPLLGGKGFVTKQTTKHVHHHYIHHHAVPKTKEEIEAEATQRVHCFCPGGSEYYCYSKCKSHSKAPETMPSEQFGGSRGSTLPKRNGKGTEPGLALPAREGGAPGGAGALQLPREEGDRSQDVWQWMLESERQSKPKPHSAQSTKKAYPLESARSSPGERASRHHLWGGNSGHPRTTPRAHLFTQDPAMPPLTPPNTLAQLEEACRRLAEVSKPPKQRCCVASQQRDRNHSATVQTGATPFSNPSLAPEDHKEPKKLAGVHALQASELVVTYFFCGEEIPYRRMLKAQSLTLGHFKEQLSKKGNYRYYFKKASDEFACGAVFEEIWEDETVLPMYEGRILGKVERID
Sequence of Axin-1 (Homo sapiens) (O15169 whole entry): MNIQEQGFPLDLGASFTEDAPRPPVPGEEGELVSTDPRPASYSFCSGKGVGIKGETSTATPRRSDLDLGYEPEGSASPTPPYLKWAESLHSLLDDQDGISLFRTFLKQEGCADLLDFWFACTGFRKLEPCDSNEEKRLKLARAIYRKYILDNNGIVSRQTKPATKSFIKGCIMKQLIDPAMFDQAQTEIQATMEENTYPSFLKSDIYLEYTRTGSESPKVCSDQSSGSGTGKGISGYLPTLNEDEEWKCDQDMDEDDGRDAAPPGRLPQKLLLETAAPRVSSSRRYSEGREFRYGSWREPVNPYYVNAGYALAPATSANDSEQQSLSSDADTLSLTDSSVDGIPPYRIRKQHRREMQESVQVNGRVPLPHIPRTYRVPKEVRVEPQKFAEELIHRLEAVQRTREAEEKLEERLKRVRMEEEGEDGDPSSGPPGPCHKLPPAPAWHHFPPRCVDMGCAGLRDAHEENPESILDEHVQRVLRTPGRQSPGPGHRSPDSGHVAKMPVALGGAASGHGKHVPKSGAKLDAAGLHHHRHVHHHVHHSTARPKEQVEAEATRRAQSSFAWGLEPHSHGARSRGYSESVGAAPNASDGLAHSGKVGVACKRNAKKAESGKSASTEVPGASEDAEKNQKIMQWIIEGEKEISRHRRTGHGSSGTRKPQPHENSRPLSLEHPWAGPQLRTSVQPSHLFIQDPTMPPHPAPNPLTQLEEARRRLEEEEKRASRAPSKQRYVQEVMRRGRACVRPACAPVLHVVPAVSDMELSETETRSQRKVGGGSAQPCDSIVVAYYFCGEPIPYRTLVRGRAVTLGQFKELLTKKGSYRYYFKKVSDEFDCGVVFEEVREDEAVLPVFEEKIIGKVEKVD

With `O=C(O)c1ccc(N2C(=O)[C@@H]3[C@H](C2=O)[C@@H]2C=C[C@H]3C2)cc1`, the inhibition entry in the experiment listed under Danio rerio was “inactive”. Also, the outcome on Axin-2 (Homo sapiens) [1] was inactive.

For `Cc1ccc2nc(NC(=O)CSc3nc4c(c(=O)n3-c3ccc(F)cc3)SCC4)sc2c1`, the inhibition result (in the experiment filed under Danio rerio; in experiment [2]; in experiment [6]) was “inactive” in each case. Moreover, the inhibition entry in experiment [3], in [4] and in experiment [5] was “Active” each time.

On to `COc1ccc(-n2nc(C(=O)NCC(=O)Nc3nc4ccc(OC)cc4s3)c3ccccc3c2=O)cc1`, for which the inhibition result (in the experiment filed under Danio rerio; in [2]; in experiment [8]; in experiment [6]) was “inactive” each time. The inhibition result in experiment [7], in experiment [3], in experiment [4] and in experiment [5] was “Active” each time.

In the case of `O=C(NC1CCCC1)c1ccc(Cn2c(=O)c3ccccc3n(Cc3cc(=O)n4ccccc4n3)c2=O)cc1`, the inhibition entry (in experiment [9]; in [12]; in the experiment with DLD-1 [13]; in experiment [14]; in [16]) was “Active” throughout. Further, the result on Axin-2 (Homo sapiens) [10] was Active. The inhibition result in experiment [11] and in [15] was “inactive” in each case.

For `CC1Cc2nc(SCC(=O)Nc3nc4ccccc4s3)n(Cc3ccccc3)c(=O)c2S1` (stereo unspecified), the “Inhibition (active/inactive)” value in [17] is “Active”.

In the case of `O=C(Nc1cccc2cccnc12)c1ccc(N2C(=O)[C@@H]3[C@H](C2=O)[C@H]2C=C[C@@H]3C2)cc1`, in the experiment listed under Danio rerio, the inhibition entry is “inactive”. Moreover, at Axin-2 (Homo sapiens) [1], the result was inactive.

For the compound `N#Cc1ccccc1Cn1c(=O)n(CC2CCC(C(=O)NCc3ccccc3)CC2)c(=O)c2ccccc21` (stereo unspecified), the inhibition result (in experiment [9]; in experiment [12]; in the experiment on DLD-1 [13]; in experiment [14]; in [16]) was “Active” throughout. Moreover, on Axin-2 (Homo sapiens) [10], the outcome was Active. Besides, the inhibition entry in [11] and in [15] was “inactive” in each case.

For `Cc1ccc2nc(NC(=O)CSc3nc4c(c(=O)n3Cc3ccccc3)SCC4)sc2c1`, the “Inhibition (active/inactive)” value in experiment [17] was “Active”.

For `Cc1cccc2nc(Cn3c(=O)n(CC4CCC(C(=O)NCc5ccccc5)CC4)c(=O)c4ccccc43)cc(=O)n12` (stereo unspecified), the outcome at Axin-1 (Homo sapiens) [18], on Axin-2 (Homo sapiens) [10], in the experiment with DLD-1 [19], in the experiment on DU-145 and on Axin-1 (Homo sapiens) [20] was Active. Moreover, the inhibition entry (in experiment [9]; in the experiment filed under Danio rerio; in experiment [12]; with DLD-1 [13]; in experiment [14]; in experiment [16]) was “Active” each time. Besides, the inhibition entry in experiment [11] and in [15] was “inactive” in each case. Moreover, the result in the experiment on NCI-H460 and with DLD-1 [21] was inactive.

Regarding `Cc1ccc2nc(NC(=O)CSc3nc4c(c(=O)n3-c3ccc(CNC(=O)CCOCCOCCOCCNC(=O)CCCC[C@@H]5SC[C@@H]6NC(=O)N[C@@H]65)cc3)SCC4)sc2c1`, the result at Axin-2 (Homo sapiens) [22] and at Axin-2 (Homo sapiens) [23] was Active. For the same compound, in experiment [17], the “Inhibition (active/inactive)” value was “Active”.

Turning to `COc1ccccc1-n1c(SCC(=O)Nc2nc3ccc(C)cc3s2)nc2c(c1=O)SCC2`, the inhibition entry (in the experiment listed under Danio rerio; in [2]; in [6]) was “inactive” in each case. Also, the inhibition result in [3], in experiment [4] and in experiment [5] was “Active” throughout.

`O=C(CSc1nc2c(c(=O)n1-c1ccccc1)SCC2)Nc1nccs1`: in experiment [17], the “Inhibition (active/inactive)” value was “Active”.
